Reference: ChEMBL document CHEMBL2380295, “Structure-activity studies on the side chain of a simplified analog of aplysiatoxin (aplog-1) with anti-proliferative activity” (Bioorg Med Chem, 2013)
pKi: −log10 of the molar value.

Tests used:
[1] = Growth inhibition of human BSY1 cells after 48 hrs by sulforhodamine B assay; format: functional; settings: BSY-1, 48 h
In short: (§1)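 Yamori 39-line human cancer panel, NCI method with modifications. Cells plated in RPMI 1640 plus 5% FBS, attached overnight, then exposed 48 h to compound at 10^-8, 10^-7, 10^-6, 10^-5 and 10^-4 M. Sulforhodamine B staining read at 525 nm; % growth = 100[(T−T0)/(C−T0)] from duplicate-point averages, with T0 the time-zero absorbance. GI50 is the concentration giving 50.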

[2] = system: St-4; experiment: Growth inhibition of human St-4 cells after 48 hrs by sulforhodamine B assay; format: functional; settings: St-4, 48 h; in short: as §1
[3] = system: DMS-273; experiment: Growth inhibition of human DMS273 cells after 48 hrs by sulforhodamine B assay; format: functional; settings: DMS-273, 48 h; in short: as §1
[4] = system: OVCAR-5; experiment: Growth inhibition of human OVCAR5 cells after 48 hrs by sulforhodamine B assay; format: functional; settings: OVCAR-5, 48 h; in short: as §1
[5] = Growth inhibition of human MKN1 cells after 48 hrs by sulforhodamine B assay; format: functional; settings: MKN-1, 48 h; in short: as §1
[6] = system: NCI-H460; experiment: Growth inhibition of human NCI-H460 cells after 48 hrs by sulforhodamine B assay; format: functional; settings: NCI-H460, 48 h; in short: as §1
[7] = Growth inhibition of human RXF631L cells after 48 hrs by sulforhodamine B assay; format: functional; settings: RXF 631, 48 h; in short: as §1
[8] = system: NCI-H522; experiment: Growth inhibition of human NCI-H522 cells after 48 hrs by sulforhodamine B assay; format: functional; settings: NCI-H522, 48 h; in short: as §1
[9] = system: DU-145; experiment: Growth inhibition of human DU145 cells after 48 hrs by sulforhodamine B assay; format: functional; settings: DU-145, 48 h; in short: as §1
[10] = Growth inhibition of human HBC4 cells after 48 hrs by sulforhodamine B assay; format: functional; settings: HBC4, 48 h; in short: as §1
[11] = system: SF-539; experiment: Growth inhibition of human SF539 cells after 48 hrs by sulforhodamine B assay; format: functional; settings: SF-539, 48 h; in short: as §1
[12] = system: SNB-78; experiment: Growth inhibition of human SNB78 cells after 48 hrs by sulforhodamine B assay; format: functional; settings: SNB-78, 48 h; in short: as §1
[13] = target: T1, Protein kinase C delta type (Homo sapiens, UniProt Q05655); experiment: Inhibition of [3H]PDBu binding to PKCdelta-C1A domain peptide (unknown origin)
T1 sequence (Q05655 whole entry, the tested form may be a part): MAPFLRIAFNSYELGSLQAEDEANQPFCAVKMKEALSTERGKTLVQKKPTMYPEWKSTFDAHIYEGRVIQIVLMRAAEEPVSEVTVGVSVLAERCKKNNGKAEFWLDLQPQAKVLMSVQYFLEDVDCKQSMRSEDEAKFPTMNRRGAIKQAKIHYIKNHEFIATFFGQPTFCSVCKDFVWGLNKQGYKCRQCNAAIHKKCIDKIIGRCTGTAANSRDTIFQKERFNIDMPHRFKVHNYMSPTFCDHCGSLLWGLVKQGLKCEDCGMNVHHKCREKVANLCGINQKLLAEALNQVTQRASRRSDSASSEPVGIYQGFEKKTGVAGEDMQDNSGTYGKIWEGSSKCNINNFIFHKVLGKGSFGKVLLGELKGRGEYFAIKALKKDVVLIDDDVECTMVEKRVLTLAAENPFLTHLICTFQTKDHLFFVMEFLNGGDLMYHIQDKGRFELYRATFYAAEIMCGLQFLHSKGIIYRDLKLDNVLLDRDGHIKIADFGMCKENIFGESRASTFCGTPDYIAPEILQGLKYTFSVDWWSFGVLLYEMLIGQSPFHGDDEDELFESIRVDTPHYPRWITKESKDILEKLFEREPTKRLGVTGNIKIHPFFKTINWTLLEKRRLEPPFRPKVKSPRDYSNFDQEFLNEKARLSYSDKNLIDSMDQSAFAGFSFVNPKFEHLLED
In short: (§2)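 Competitive [3H]PDBu binding used 14 or 40 nM PKCδ C1 peptide and 20 nM [3H]PDBu (19.6 Ci/mmol), in 50 mM Tris-maleate (pH 7.4 at 4 °C) with 50 µg/mL phosphatidylserine, 3 mg/mL bovine γ-globulin and varied inhibitor concentrations. IC50 was taken as 50% inhibition of specific binding. Ki was derived by the Sharkey–Blumberg method.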

[14] = system: HCT-15; experiment: Growth inhibition of human HCT15 cells after 48 hrs by sulforhodamine B assay; format: functional; settings: HCT-15, 48 h; in short: as §1
[15] = system: OVCAR-8; experiment: Growth inhibition of human OVCAR8 cells after 48 hrs by sulforhodamine B assay; format: functional; settings: OVCAR-8, 48 h; in short: as §1
[16] = system: PC-3; experiment: Growth inhibition of human PC3 cells after 48 hrs by sulforhodamine B assay; format: functional; settings: PC-3, 48 h; in short: as §1
[17] = Octanol-water partition coefficient, log P of the compound by HPLC analysis; format: physicochemical
In short: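 log P was estimated from HPLC retention, with column dead time measured using unretained formamide.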

[18] = system: SK-OV-3; experiment: Growth inhibition of human SKOV3 cells after 48 hrs by sulforhodamine B assay; format: functional; settings: SK-OV-3, 48 h; in short: as §1
[19] = system: U-251; experiment: Growth inhibition of human U251 cells after 48 hrs by sulforhodamine B assay; format: functional; settings: U-251, 48 h; in short: as §1
[20] = system: MKN-28; experiment: Growth inhibition of human MKN28 cells after 48 hrs by sulforhodamine B assay; format: functional; settings: MKN-28, 48 h; in short: as §1
[21] = system: SF-295; experiment: Growth inhibition of human SF295 cells after 48 hrs by sulforhodamine B assay; format: functional; settings: SF-295, 48 h; in short: as §1
[22] = system: KM12; experiment: Growth inhibition of human KM12 cells after 48 hrs by sulforhodamine B assay; format: functional; settings: KM12, 48 h; in short: as §1
[23] = Cytotoxicity against human Raji cells assessed as cell viability at 10^-7 M; format: cell-based; settings: read-out: Activity
[24] = Cytotoxicity against human Raji cells assessed as cell viability at 10^-6 M; format: cell-based; settings: read-out: Activity
[25] = system: HCT-116; experiment: Growth inhibition of human HCT116 cells after 48 hrs by sulforhodamine B assay; format: functional; settings: HCT-116, 48 h; in short: as §1
[26] = system: NCI-H226; experiment: Growth inhibition of human NCI-H226 cells after 48 hrs by sulforhodamine B assay; format: functional; settings: NCI-H226, 48 h; in short: as §1
[27] = Growth inhibition of human HCC2998 cells after 48 hrs by sulforhodamine B assay; format: functional; settings: HCC 2998, 48 h; in short: as §1
[28] = system: MDA-MB-231; experiment: Growth inhibition of human MDA-MB-231 cells after 48 hrs by sulforhodamine B assay; format: functional; settings: MDA-MB-231, 48 h; in short: as §1
[29] = system: ACHN; experiment: Growth inhibition of human ACHN cells after 48 hrs by sulforhodamine B assay; format: functional; in short: as §1
[30] = system: NCI-H23; experiment: Growth inhibition of human NCI-H23 cells after 48 hrs by sulforhodamine B assay; format: functional; settings: NCI-H23, 48 h; in short: as §1
[31] = system: DMS-114; experiment: Growth inhibition of human DMS114 cells after 48 hrs by sulforhodamine B assay; format: functional; settings: DMS-114, 48 h; in short: as §1
[32] = system: MKN-45; experiment: Growth inhibition of human MKN45 cells after 48 hrs by sulforhodamine B assay; format: functional; settings: MKN-45, 48 h; in short: as §1
[33] = system: LOX IMVI; experiment: Growth inhibition of human LOXIMVI cells after 48 hrs by sulforhodamine B assay; format: functional; in short: as §1
[34] = system: MKN-74; experiment: Growth inhibition of human MKN74 cells after 48 hrs by sulforhodamine B assay; format: functional; settings: MKN-74, 48 h; in short: as §1
[35] = Growth inhibition of human HBC5 cells after 48 hrs by sulforhodamine B assay; format: functional; settings: HBC5, 48 h; in short: as §1
[36] = system: MCF7; experiment: Growth inhibition of human MCF7 cells after 48 hrs by sulforhodamine B assay; format: functional; settings: MCF7, 48 h; in short: as §1
[37] = system: Human gammaherpesvirus 4; experiment: Induction of EBV-early antigen expressed in human Raji cells at 10^-6 M after 48 hrs by immunofluorescence assay relative to control; format: organism-based; settings: human gammaherpesvirus 4, raji, 1 µM
In short: (§3)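 Raji B-lymphoblastoid cells (5 × 10^5/mL) in RPMI 1640 with 10% FBS, with 4 mM sodium n-butyrate as synergist and test compound at 10^-7 or 10^-6 M (final DMSO 0.4%). Incubated 48 h at 37 °C under 5% CO2. Smears were stained by indirect immunofluorescence using NPC patient serum and FITC anti-human IgG. At least 500 cells counted; % EA-positive recorded; n = 3, SEM.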

[38] = system: A549; experiment: Growth inhibition of human A549 cells after 48 hrs by sulforhodamine B assay; format: functional; settings: A549, 48 h; in short: as §1
[39] = system: SNB-75; experiment: Growth inhibition of human SNB75 cells after 48 hrs by sulforhodamine B assay; format: functional; settings: SNB-75, 48 h; in short: as §1
[40] = target: T1, Protein kinase C delta type; experiment: Inhibition of [3H]PDBu binding to PKCdelta-C1B domain peptide (unknown origin); in short: as §2
[41] = system: OVCAR-4; experiment: Growth inhibition of human OVCAR4 cells after 48 hrs by sulforhodamine B assay; format: functional; settings: OVCAR-4, 48 h; in short: as §1
[42] = system: OVCAR-3; experiment: Growth inhibition of human OVCAR3 cells after 48 hrs by sulforhodamine B assay; format: functional; settings: OVCAR-3, 48 h; in short: as §1
[43] = system: MKN-7; experiment: Growth inhibition of human MKN7 cells after 48 hrs by sulforhodamine B assay; format: functional; settings: MKN-7, 48 h; in short: as §1
[44] = system: SF-268; experiment: Growth inhibition of human SF268 cells after 48 hrs by sulforhodamine B assay; format: functional; settings: SF-268, 48 h; in short: as §1
[45] = system: HT-29; experiment: Growth inhibition of human HT-29 cells after 48 hrs by sulforhodamine B assay; format: functional; settings: HT-29, 48 h; in short: as §1
[46] = system: Human gammaherpesvirus 4; experiment: Induction of EBV-early antigen expressed in human Raji cells at 10^-7 M after 48 hrs by immunofluorescence assay relative to control; format: organism-based; settings: human gammaherpesvirus 4, raji, 0.1 µM; in short: as §3

With CC1(C)CC[C@@H]2CC(=O)O[C@@H](CO)CC(=O)O[C@@H]3C[C@@H](CCCCc4cc(O)c(Br)cc4Br)O[C@@]1(C3)O2 the GI50 [1] was 4.57 µM, the GI50 [2] was 1290 nM and the GI50 [3] was 10.7 µM. The GI50 [4] was 10 µM, the GI50 [5] was 10.2 µM and the GI50 [6] was 1230 nM. The GI50 [7] was 14.5 µM, the GI50 [8] was 13.8 µM and the GI50 [9] was 11.2 µM. The GI50 [10] was 224 nM, the GI50 [11] was 10 µM and the GI50 [12] was 12.9 µM. For the same compound, the pKi [13] was 7.03, the GI50 [14] was 13.8 µM and the GI50 [15] was 15.8 µM. For the same compound, the GI50 [16] was 3.89 µM, the logP [17] was 5 and the GI50 [18] was 15.8 µM. It also gave a GI50 [19] of 11.7 µM, a GI50 [20] of 8.32 µM and a GI50 [21] of 6.61 µM. For the same compound, the GI50 [22] was 4.79 µM, the viability at 0.1 µM [23] was 40% and the viability at 1 µM [24] was 40%. For the same compound, the GI50 [25] was 10.7 µM, the GI50 [26] was 15.1 µM and the GI50 [27] was 891 nM. The GI50 [28] was 2950 nM, the GI50 [29] was 5.75 µM and the GI50 [30] was 6.61 µM. It also gave a GI50 [31] of 13.5 µM, a GI50 [32] of 3.72 µM and a GI50 [33] of 2820 nM. For the same compound, the GI50 [34] was 11 µM, the GI50 [35] was 14.1 µM and the GI50 [36] was 12.3 µM. The Activity [37] was 2.1%, the GI50 [38] was 4.9 µM and the GI50 [39] was 5.89 µM. For the same compound, the pKi [40] was 8.39, the GI50 [41] was 15.5 µM and the GI50 [42] was 6.17 µM. The GI50 [43] was 6.46 µM, the GI50 [44] was 12.6 µM and the GI50 [45] was 15.5 µM. The Activity [46] was 2%.
